# Results as given in article PMC5561660 (Organic & biomolecular chemistry, 2017).
# Like-named read-outs stand apart in the source and are kept apart here.
# What was measured:
# σ2 receptor [1] = target: T1, σ2 receptor (Rattus norvegicus, UniProt Q5U3Y7); settings: read-out: Ki σ2, mean ± SEM, cited from earlier work
# T1 sequence (Q5U3Y7 1-176): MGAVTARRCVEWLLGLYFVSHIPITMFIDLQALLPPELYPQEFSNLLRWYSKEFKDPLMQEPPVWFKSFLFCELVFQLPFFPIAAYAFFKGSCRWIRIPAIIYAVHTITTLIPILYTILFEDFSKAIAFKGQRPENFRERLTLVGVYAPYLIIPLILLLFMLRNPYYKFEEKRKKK
# σ2 receptor [2] = settings: selectivity ratio, cited from earlier work
# σ1 receptor [3] = target: σ1 receptor (Cavia porcellus, UniProt Q60492); settings: read-out: Ki σ1, mean ± SEM, cited from earlier work
# σ1 receptor (Cavia porcellus, UniProt Q60492), sequence (Q60492 whole entry): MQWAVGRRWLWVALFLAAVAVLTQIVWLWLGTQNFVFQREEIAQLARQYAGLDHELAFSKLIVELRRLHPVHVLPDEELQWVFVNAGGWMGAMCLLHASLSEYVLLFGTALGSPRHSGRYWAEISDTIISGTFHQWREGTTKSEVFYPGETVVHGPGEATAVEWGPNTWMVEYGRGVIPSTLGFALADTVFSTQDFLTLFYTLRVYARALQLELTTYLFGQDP
# σ1 receptor [4] = settings: selectivity ratio, cited from earlier work
# human VAChT [5] = target: T2, human VAChT (Homo sapiens, UniProt Q16572); settings: read-out: Ki VAChT, mean ± SEM, cited from earlier work
# T2 sequence (Q16572 1-532): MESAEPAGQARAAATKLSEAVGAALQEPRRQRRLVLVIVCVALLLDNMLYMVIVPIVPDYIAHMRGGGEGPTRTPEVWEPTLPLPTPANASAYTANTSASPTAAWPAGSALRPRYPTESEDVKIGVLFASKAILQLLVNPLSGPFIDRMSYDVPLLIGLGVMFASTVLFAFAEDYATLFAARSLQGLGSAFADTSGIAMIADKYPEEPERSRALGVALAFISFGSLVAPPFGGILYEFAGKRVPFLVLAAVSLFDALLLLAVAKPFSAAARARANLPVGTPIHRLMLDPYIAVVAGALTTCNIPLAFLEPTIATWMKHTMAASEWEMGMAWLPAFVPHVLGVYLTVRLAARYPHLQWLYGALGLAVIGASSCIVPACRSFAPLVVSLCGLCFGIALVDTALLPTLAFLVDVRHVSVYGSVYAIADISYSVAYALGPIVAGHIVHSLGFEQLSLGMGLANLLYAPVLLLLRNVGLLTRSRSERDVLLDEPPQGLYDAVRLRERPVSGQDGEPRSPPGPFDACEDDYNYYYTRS
# human VAChT [6] = target: T2, human VAChT; assay: VAChT competitive binding, displacement of
# Procedure, shortened: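 Postnuclear supernatant (200 µg) from PC12A123.7 cells expressing human VAChT, incubated with (−)-[3H]vesamicol and test compound (0.1–10,000 nM, 10-fold steps) in 110 mM potassium tartrate, 20 mM HEPES pH 7.4, 1 mM DTT, 0.02% sodium azide, 22 °C, 24 h. Duplicate filtration on PEI-coated GF/F filters, buffer washes, scintillation counting. Ki from rectangular hyperbola fit of averaged data; ≥2 independent assays.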
smiles,measurement,setting,value
"O=C(c1ccc(OCCF)cc1)C1CCN(C2Cc3ccccc3CC2O)CC1 (racemic) [(±)-5, (4-(2-fluoroethoxy)phenyl)(1-(3-hydroxy-1,2,3,4-tetrahydronaphthalen-2-yl)piperidin-4-yl)methanone]",Ki,σ2 receptor [1]; ref [20],1860 ± 140 nM
same,σ2/VAChT,σ2 receptor [2]; ref [20],49
same,Ki,σ1 receptor [3]; ref [20],2120 ± 50 nM
same,σ1/VAChT,σ1 receptor [4]; ref [20],56
same,Ki,human VAChT [5]; ref [20],38 ± 3.8 nM
"O=C(c1ccc(OCCF)nc1)C1CCN(C2Cc3ccccc3CC2O)CC1 (racemic) [(±)-6, (6-(2-fluoroethoxy)pyridin-3-yl)(1-(3-hydroxy-1,2,3,4-tetrahydronaphthalen-2-yl)piperidin-4-yl)methanone]",Ki,σ2 receptor [1]; ref [23],1890 ± 240 nM
same,σ2/VAChT,σ2 receptor [2]; ref [23],1086
same,Ki,σ1 receptor [3]; ref [23],13.2 ± 0.2 nM
same,σ1/VAChT,σ1 receptor [4]; ref [23],8
same,Ki,human VAChT [5]; ref [23],1.74 ± 0.32 nM
"O=C(c1ccc(NCCF)cc1)C1CCN(C2Cc3ccccc3CC2O)CC1 (racemic) [(±)-7, (4-((2-Fluoroethyl)amino)phenyl)(1-(3-hydroxy-1,2,3,4-tetrahydronaphthalen-2-yl)piperidin-4-yl)methanone]",Ki,human VAChT [6],2.68 ± 0.23 nM
